Test results taken from ChEMBL document CHEMBL2407032, “Structural modification of pantothenamides counteracts degradation by pantetheinase and improves antiplasmodial activity” (ACS Med Chem Lett, 2013).

What was measured:
[1] = test system: Plasmodium falciparum; test: Antiplasmodial activity against intraerythrocytic Plasmodium falciparum 3D7 infected in human erythrocytes in fresh RPMI-1640 culture medium assessed as parasite growth inhibition after 96 hrs by microscopic analysis in presence of pantetheinase; format: functional, organism-based; details: 3D7, 96 h
Summary of the method: (§1)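 3D7 parasites in erythrocytes, started mostly at ring stage, grown 96 h in freshly prepared Albumax-complete RPMI (pantetheinase active) with 1 μM pantothenic acid. IC50 from concentration-response. Mean ± SEM (or range/2) of at least two independent experiments, each in triplicate.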

[2] = test system: Plasmodium falciparum; test: Antiplasmodial activity against intraerythrocytic Plasmodium falciparum 3D7 infected in human erythrocytes in heat treated RPMI-1640 culture medium assessed as parasite growth inhibition after 96 hrs by microscopic analysis; format: functional, organism-based; details: 3D7, 96 h
Summary of the method: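 3D7 ring-stage-initiated cultures in erythrocytes, grown 96 h in aged Albumax-complete RPMI. The medium was heat-treated for a prolonged time to reduce pantetheinase activity and held 1 μM pantothenic acid. IC50 from concentration-response. Mean ± SEM (or range/2) of at least two independent experiments, each in triplicate.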

[3] = test system: Plasmodium falciparum; test: Antiplasmodial activity against intraerythrocytic Plasmodium falciparum 3D7 infected in human erythrocytes in fresh RPMI-1640 culture medium assessed as parasite growth inhibition after 96 hrs by microscopic analysis; format: functional, organism-based; details: 3D7, 96 h; summary of the method: as §1
[4] = test system: pantetheinase; test: Drug metabolism of the compound assessed as compound hydrolysis at 200 uM after 10 mins by fluorescence assay in presence of recombinant human pantetheinase; format: physicochemical; details: read-out: Drug metabolism
[5] = test system: Jurkat; test: Cytotoxicity against human Jurkat cells after 96 hrs by SYBR green assay in presence of pantothenic acid; format: cell-based
Summary of the method: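 Human leukemic T-cell line grown 96 h in medium with 1 μM pantothenic acid. IC50 from concentration-response profiles. Means ± SEM of three independent experiments performed in triplicate.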

[6] = Selectivity index, ratio of IC50 for human Jurkat cells to IC50 for intraerythrocytic Plasmodium falciparum 3D7 infected in human erythrocytes in fresh RPMI-1640 culture medium; format: toxicity, cell-based; details: read-out: Ratio IC50

Structure (SMILES)	IC50 [1] [µM]	IC50 [2] [µM]	IC50 [3] [µM]	metabolised at 10 min, 200 µM [4] [%]	IC50 [5] [µM]	selectivity ratio [6]
CCSCCNC(=O)CNC(=O)[C@H](O)C(C)(C)CO	200	11	10	5	–	–
CC(C)CNC(=O)CNC(=O)[C@H](O)C(C)(C)CO	–	–	18	5	–	–
CCCCNC(=O)CCNC(=O)[C@H](O)C(C)(C)CO	–	–	> 200	–	–	–
CC(C)(CO)[C@@H](O)C(=O)NCCC(=O)NCc1ccc2c(c1)OCO2	–	–	144	–	–	–
CC(C)(CO)[C@@H](O)C(=O)NCC(=O)NCc1cccc(C(F)(F)F)c1	177	116	89	5	–	–
CC(C)(CO)[C@@H](O)C(=O)NCCC(=O)NCc1cccc(C(F)(F)F)c1	–	156	> 200	–	–	–
COc1cccc(CNC(=O)CCCNC(=O)[C@H](O)C(C)(C)CO)c1	> 200	22	21	5	–	–
CC(C)CCNC(=O)CNC(=O)[C@H](O)C(C)(C)CO	–	–	12	5	–	–
CC(C)CNC(=O)CCCNC(=O)[C@H](O)C(C)(C)CO	–	–	11	5	–	–
CC(C)(CO)[C@@H](O)C(=O)NCCC(=O)NCc1ccccc1	–	> 200	> 200	–	–	–
CC(C)CCNC(=O)CCCNC(=O)[C@H](O)C(C)(C)CO	–	–	8.9	5	–	–
COc1ccc(CNC(=O)CNC(=O)[C@H](O)C(C)(C)CO)cc1	189	71	26	5	–	–
COc1cccc(CNC(=O)CNC(=O)[C@H](O)C(C)(C)CO)c1	–	> 200	> 200	5	–	–
CC(C)CCNC(=O)CCNC(=O)[C@H](O)C(C)(C)CO	–	–	> 200	–	–	–
CC(C)(CO)[C@@H](O)C(=O)NCCC(=O)NCC1CCCCC1	–	> 200	> 200	–	–	–
CCCCCCCNC(=O)CNC(=O)[C@H](O)C(C)(C)CO	–	–	46	5	–	–
CCCCCNC(=O)CNC(=O)[C@H](O)C(C)(C)CO	142	14	7	5	–	–
CC(C)(CO)[C@@H](O)C(=O)NCCC(=O)NCc1ccc(C(F)(F)F)cc1	–	117	107	–	–	–
CC(C)(CO)[C@@H](O)C(=O)NCC(=O)NCc1ccccc1	> 200	127	122	5	–	–
CCCNC(=O)CCNC(=O)[C@H](O)C(C)(C)CO	–	–	199	–	–	–
CCCCNC(=O)CNC(=O)[C@H](O)C(C)(C)CO	–	–	5.3	25	–	–
CN(C)c1cccc2c(S(=O)(=O)NCCCCCNC(=O)CNC(=O)[C@H](O)C(C)(C)CO)cccc12	157	–	155	5	–	–
CC(C)(CO)[C@@H](O)C(=O)NCCC(=O)NCc1ccc(OC(F)(F)F)cc1	–	136	> 200	–	–	–
CCCCCCCNC(=O)CCCNC(=O)[C@H](O)C(C)(C)CO	–	–	11	5	–	–
CC(C)CNC(=O)CCNC(=O)[C@H](O)C(C)(C)CO	–	1.1	200	–	–	–
CCSCCNC(=O)CCNC(=O)[C@H](O)C(C)(C)CO	–	0.28	87	–	–	–
CCCCNC(=O)CCCNC(=O)[C@H](O)C(C)(C)CO	–	–	11	25	–	–
CC(C)(CO)[C@@H](O)C(=O)NCCC(=O)NCCc1ccccc1	–	0.02	53	–	–	–

Structure (SMILES)	IC50 [1] [µM]	IC50 [2] [µM]	IC50 [3] [µM]	metabolised at 10 min, 200 µM [4] [%]	IC50 [5] [µM]	selectivity ratio [6]
COc1cccc(CNC(=O)CCNC(=O)[C@H](O)C(C)(C)CO)c1	–	> 200	> 200	–	–	–
CCCNC(=O)CNC(=O)[C@H](O)C(C)(C)CO	–	–	13	5	–	–
CSCCCNC(=O)CCCNC(=O)[C@H](O)C(C)(C)CO	–	–	7.7	5	–	–
CC(C)(CO)[C@@H](O)C(=O)NCC(=O)NCc1ccc2c(c1)OCO2	> 200	–	53	5	–	–
CSCCCNC(=O)CCNC(=O)[C@H](O)C(C)(C)CO	–	0.23	143	–	–	–
CC(C)(CO)[C@@H](O)C(=O)NCC(=O)NCCc1ccccc1	135	–	3.4	5	53	16
CCCCCCNC(=O)CCCNC(=O)[C@H](O)C(C)(C)CO	199	14	8	5	–	–
COc1ccc(CNC(=O)CCNC(=O)[C@H](O)C(C)(C)CO)cc1	–	> 200	> 200	–	–	–
CC(C)(CO)[C@@H](O)C(=O)NCC(=O)NCC1CCCCC1	–	140	164	5	–	–
CC(C)(CO)[C@@H](O)C(=O)NCCCC(=O)NCCc1ccccc1	139	–	2.1	5	99	47
CC(C)(CO)[C@@H](O)C(=O)NCCCC(=O)NCC1CC1	–	–	12	5	–	–
CC(C)(CO)[C@@H](O)C(=O)NCCC(=O)NCC1CC1	–	–	149	–	–	–
CC(C)(CO)[C@@H](O)C(=O)NCC(=O)NCc1ccc(C(F)(F)F)cc1	57	45	48	5	–	–
CCCCCCNC(=O)CCNC(=O)[C@H](O)C(C)(C)CO	–	0.55	134	–	–	–
CCCNC(=O)CCCNC(=O)[C@H](O)C(C)(C)CO	–	–	13	5	–	–
CC(C)(CO)[C@@H](O)C(=O)NCC(=O)NCC1CC1	183	–	6.4	5	–	–
CC(C)(CO)[C@@H](O)C(=O)NCC(=O)NCc1ccc(OC(F)(F)F)cc1	> 200	64	71	5	–	–
CC(C)(CO)[C@@H](O)C(=O)NCCCC(=O)NCc1ccc(OC(F)(F)F)cc1	> 200	4.9	6.3	5	–	–
CCCCCNC(=O)CCNC(=O)[C@H](O)C(C)(C)CO	–	7.5	182	–	–	–
CC(C)(CO)[C@@H](O)C(=O)NCCCC(=O)NCc1ccc(C(F)(F)F)cc1	–	–	–	5	–	–
CC(C)(CO)[C@@H](O)C(=O)NCCCC(=O)NCc1cccc(C(F)(F)F)c1	–	–	–	5	–	–
CC(C)(CO)[C@@H](O)C(=O)NCCCC(=O)NCc1ccccc1	> 200	4.7	6.1	5	–	–
CN(C)c1cccc2c(S(=O)(=O)NCCCCCNC(=O)CCCNC(=O)[C@H](O)C(C)(C)CO)cccc12	–	–	–	5	–	–
CN(C)c1cccc2c(S(=O)(=O)NCCCCCNC(=O)CCNC(=O)[C@H](O)C(C)(C)CO)cccc12	–	–	> 200	–	–	–
CSCCCNC(=O)CNC(=O)[C@H](O)C(C)(C)CO	–	–	38	5	–	–
CCCCCCCNC(=O)CCNC(=O)[C@H](O)C(C)(C)CO	–	–	> 200	–	–	–
COc1ccc(CNC(=O)CCCNC(=O)[C@H](O)C(C)(C)CO)cc1	> 200	10	9.5	5	–	–
